According to article PMC6410374 (Biomaterials science, 2019):

What was measured:
[1] = system: humans; conditions: very low doses; idiosyncratic thrombocytopenia purpura; ref [13]; cited from earlier work
[2] = target: IgG; conditions: read-out: binding constant for IgG; ref [20]; cited from earlier work
[3] = target: fluorescein-labeled rabbit polyclonal IgG (Oryctolagus cuniculus, UniProt P01870); test: Microplate-based titration of IgG against Z15_EAK/EAK coacervate; format: binding; conditions: constant concentration of EAK; data not shown
[4] = system: IgG^800; test: In vivo IgG^800 retention in mouse footpads; set-up: species or system C57BL/6 mice
Method in brief: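 Female C57BL/6 mice, 8–12 weeks old, under isoflurane (5% induction, 3% maintenance). Fluorescent IgG800 premixed with peptide coacervate or EAK was injected subcutaneously into one footpad (28G needle) without hair removal. Imaged before injection and every two days with near-infrared imaging at 255 μm resolution. Injection-site ROI was normalized to a non-injected background ROI; the 5-min signal was set as 100% (0.065 μg/μl). Ex vivo scans were taken at 800 channel.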

[5] = Congo red absorbance / fibrillization; format: physicochemical; conditions: EAK: upon exposure to high ionic strengths
Method in brief: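 Congo red (1×, diluted from 10X stock in PBS) incubated with peptide for at least 1 h. Absorbance scanned across 400–600 nm on a microplate reader with 0 ms settle time. Peak position and shift read from spectra, with repeat scans over time.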

[6] = system: CD8 T cells from humans exposed to the human polyomavirus 2 protein; conditions: T cells of patients exposed to the virus; HLA-A*0201; ref [35]; cited from earlier work

Sequence of fluorescein-labeled rabbit polyclonal IgG (P01870 101-323 limits assumed): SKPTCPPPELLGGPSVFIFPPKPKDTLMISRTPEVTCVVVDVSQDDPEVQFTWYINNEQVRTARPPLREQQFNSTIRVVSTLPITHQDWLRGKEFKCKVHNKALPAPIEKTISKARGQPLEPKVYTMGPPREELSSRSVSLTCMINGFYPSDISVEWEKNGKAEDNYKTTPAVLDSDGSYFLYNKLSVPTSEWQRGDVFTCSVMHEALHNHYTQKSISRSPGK

PRTX-100: Highly purified SpA developed as a therapeutic for idiosyncratic thrombocytopenia purpura
safety in phase-I clinical trials [1]: safe

SpA: 42-kDa protein consisting of five homologous Fc-binding domains (E, D, A, B and C)
Kd [2]: ~20 nM

AEAEAKAKAEAEAKAK
affinity constants of IgG titrated against EAK [3]: ambiguous affinity constants
IgG^800 retained in footpad ([4]; after 4 days, 5 min signal = 100%): 8%
antibody in draining lymph node ([4]; footpad injection, day 28): found in the draining lymph node
fibril formation kinetics [5]: almost instantaneously

RIPLPNLNEDLTCGN
T cell recall in vitro [6]: recalled in vitro
